Measurements from ChEMBL document CHEMBL1158163, “A re-examination of the difluoromethylenesulfonic acid group as a phosphotyrosine mimic for PTP1B inhibition” (Bioorg Med Chem, 2008).
Starred links: 1 amine or outer side, 2 acyl side, 3 side chain; linkers in the order of their positions; H or OH if unused. Non-standard residues stand in square brackets, D forms with d. Residues, ends and D or L forms follow the SMILES beside them. X1 = O=C([C@@H](Cc1cccc(C(F)(F)S(=O)(=O)O)c1)N[*:1])[*:2]; X3 = O=C([C@@H](Cc1cccc(C(F)(F)P(=O)(O)O)c1)N[*:1])[*:2]; X2 = O=C([C@@H](Cc1cccc(CS(=O)(=O)O)c1)N[*:1])[*:2]

Target: T1, Tyrosine-protein phosphatase non-receptor type 1 (Homo sapiens, UniProt P18031)
T1 sequence (P18031 whole entry): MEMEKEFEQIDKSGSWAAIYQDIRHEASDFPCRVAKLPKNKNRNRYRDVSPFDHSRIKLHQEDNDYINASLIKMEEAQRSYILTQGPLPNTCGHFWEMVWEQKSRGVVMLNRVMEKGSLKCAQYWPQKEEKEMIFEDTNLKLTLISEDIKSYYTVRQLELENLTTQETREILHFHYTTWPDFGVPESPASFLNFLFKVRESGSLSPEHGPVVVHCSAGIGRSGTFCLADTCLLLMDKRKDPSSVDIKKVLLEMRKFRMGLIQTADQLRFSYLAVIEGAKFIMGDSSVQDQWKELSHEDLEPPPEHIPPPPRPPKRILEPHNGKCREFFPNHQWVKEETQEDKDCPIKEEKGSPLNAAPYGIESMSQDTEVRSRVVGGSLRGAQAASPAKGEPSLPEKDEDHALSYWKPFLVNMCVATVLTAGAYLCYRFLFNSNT
Assay: Inhibition of human PTP1B expressed in Escherichia coli BL21(DE3) cells
Outline: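 IC50 assay at 25 °C in 50 mM Bis–Tris HCl pH 6.3 with 2% glycerol, 0.1% Triton X-100, 4% DMSO, 4.5 mM DTT, 1.8 mM EDTA (final). DiFMUP substrate at Km (5 µM). Reaction started by adding PTP1B. DiFMU fluorescence (ex 360/em 460 nm) followed for 10 min. Initial rates Vi/Vo fitted semi-log to Vi = Vo/[1+([I]/IC50)^S]+B.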

Row | Structure (SMILES) | IC50 [µM] | Ki [µM]
1 | O=P(O)(O)C(F)(F)c1ccc2ccccc2c1 | 35 | –
2 | CC(C)C[C@H](NC(=O)[C@@H](Cc1cccc(C(F)(F)S(=O)(=O)O)c1)NC(=O)[C@H](CCC(=O)O)NC(=O)[C@H](CC(=O)O)NC(=O)[C@H](C)NC(=O)[C@@H](N)CC(=O)O)C(N)=O (H-DADE[X1]L-NH2) | 10 | –
3 | CC(C)C[C@H](NC(=O)[C@@H](Cc1cccc(CS(=O)(=O)O)c1)NC(=O)[C@H](CCC(=O)O)NC(=O)[C@H](CC(=O)O)NC(=O)[C@H](C)NC(=O)[C@@H](N)CC(=O)O)C(N)=O (H-DADE[X2]L-NH2) | 44 | –
4 | CC(C)C[C@H](NC(=O)[C@@H](Cc1cccc(C(F)(F)P(=O)(O)O)c1)NC(=O)[C@H](CCC(=O)O)NC(=O)[C@H](CC(=O)O)NC(=O)[C@H](C)NC(=O)[C@@H](N)CC(=O)O)C(N)=O (H-DADE[X3]L-NH2) | – | 0.024

Continued, values first:

Row | IC50 [µM] | Ki [µM] | Structure (SMILES)
5 | 0.006 | – | NS(=O)(=O)c1cc(-c2ccc(CSCc3ccc(C(F)(F)P(=O)(O)O)c(Br)c3)cc2)ccc1Br
6 | 13 | 10.6 | NS(=O)(=O)c1cc(-c2ccc(CSCc3ccc(C(F)(F)S(=O)(=O)O)c(Br)c3)cc2)ccc1Br
7 | 19 | 10.3 | NS(=O)(=O)c1cc(-c2ccc(CSCc3ccc(CS(=O)(=O)O)c(Br)c3)cc2)ccc1Br
8 | 0.03 | 0.024 | NS(=O)(=O)C(F)(F)c1cc(-c2ccc(CSCc3ccc(C(F)(F)P(=O)(O)O)c(Br)c3)cc2)ccc1Br
9 | 6 | 3.3 | NS(=O)(=O)C(F)(F)c1cc(-c2ccc(CSCc3ccc(C(F)(F)S(=O)(=O)O)c(Br)c3)cc2)ccc1Br
